One assay addresses Pancreatic elastase (Sus scrofa, UniProt P08419+P00772). Nature of the assay: Ki value was evaluated for the inhibition of porcine pancreatic elastase. The assay is classed as protein assay. The method in brief: (§1)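 PPE, 9.0 × 10⁻⁶ M, incubated with inhibitor in acetonitrile in 50 mM phosphate pH 6.5 at 25 °C, at inhibitor:enzyme ratios of 20–150. Aliquots taken over time were assayed with Boc-L-Ala-p-nitrophenyl ester: 30 s preincubation, then absorbance change over 2 min at 347.5 nm. Controls contained acetonitrile. Kobs came from ln(Et/E0) vs time, two runs per concentration. Ki and k3 came from the double-reciprocal replot, and k3/Ki was computed.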

Assay [1] addresses T1, Pancreatic elastase (Sus scrofa) (UniProt P08419+P00772). Nature of the assay: k3 value was evaluated for the inhibition of porcine pancreatic elastase. The assay is classed as protein assay. The method in brief:
as §1

Assay [2] concerns the target T1, Pancreatic elastase (Sus scrofa). Put plainly: k3 value was evaluated for the inhibition of porcine pancreatic Elastase. The assay is classed as protein assay. The method in brief:
as §1

Assay [3] shares this target. Nature of the assay: k3/k1 ratio of the compound. It is filed as protein assay. The method in brief:
as §1

Assay [4] addresses T2, Neutrophil elastase (Homo sapiens) (UniProt P08246).
T2 sequence (whole entry): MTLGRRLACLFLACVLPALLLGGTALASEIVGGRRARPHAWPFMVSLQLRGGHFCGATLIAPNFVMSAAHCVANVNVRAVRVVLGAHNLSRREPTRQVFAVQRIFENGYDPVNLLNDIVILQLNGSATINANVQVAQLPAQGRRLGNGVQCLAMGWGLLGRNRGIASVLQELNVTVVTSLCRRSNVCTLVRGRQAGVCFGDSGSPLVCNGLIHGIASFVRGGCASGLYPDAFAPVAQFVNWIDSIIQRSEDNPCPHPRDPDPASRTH
Nature of the assay: Percent inhibition against human leukocyte elastase. The settings on record: concentration not given here. The method in brief:
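HLE, 1.53 × 10⁻⁴ M stock in Tris-HCl pH 7.5, was incubated with inhibitor for 20 min. Residual activity was assayed by adding succinyltrialanyl-p-nitroanilide (2.3 × 10⁻³ M stock in Tris buffer).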

Assay [5] deals with T1, Pancreatic elastase (Sus scrofa). Put plainly: Percent inhibition against porcine pancreatic elastase. The assay is classed as protein assay. The settings on record: concentration not given here. The method in brief:
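PPE, 4.50 × 10⁻⁶ M stock in phosphate buffer pH 6.5, was incubated at 25 °C for 20 min with inhibitor (2.50 × 10⁻³ M stock in acetonitrile). Remaining activity was assayed by adding Boc-L-alanyl-p-nitroanilide (2.22 × 10⁻² M stock).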

The target in another assay is T3, Neutrophil elastase (Homo sapiens, UniProt P08246).
T3 sequence (P08246 whole entry): T2 sequence (whole entry)
Put plainly: Ki value was evaluated for the inhibition of human leukocyte elastase. The method in brief:
(§2)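 HLE, 1.6 × 10⁻⁷ M, in Tris-HCl buffer pH 8.0 at 25 °C. Inhibitor was dissolved in N-methylpyrrolidinone. Loss of activity was followed continuously with succinyl-L-trialanyl-p-nitroanilide at 410 nm as a pseudo-first-order reaction, and rate constants were found by the Tsou method. Ki and k3 were taken from the double-reciprocal replot 1/kobsd vs 1/[I].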

Assay [6] concerns the target T2, Neutrophil elastase (Homo sapiens). Nature of the assay: k3 value was evaluated for the inhibition of human leukocyte elastase. The method in brief: as §2

Here are results for 13 compounds from ChEMBL document CHEMBL1122889, “Amino acid derived latent isocyanates: irreversible inactivation of porcine pancreatic elastase and human leukocyte elastase” (J Med Chem, 1985).

Regarding `CCCCNC(=O)n1ccnc1`, the Ki – broadly, the equilibrium dissociation constant of an inhibitor or competing ligand from its target – on Pancreatic elastase is 1400 µM. The same compound registered a k3 in assay [1] of 0.011 s⁻¹.

In turn, `CCC(C)[C@H](NC(=O)n1ccnc1)C(=O)OC` (some centres undefined) displayed a Ki on Pancreatic elastase of 1220 µM. The same compound came in with a k3 in assay [2] of 0.07 min⁻¹. Further, the k3/k1 in assay [3] was 1 M⁻¹ s⁻¹.

As to `CCCCNC(=O)n1cnc(C)c1`, at Pancreatic elastase, the Ki is 7230 µM. For the same compound, in assay [2], the k3 came out at 0.06 min⁻¹.

Turning to `COC(=O)C(CCSC)N=C=O` (centres undefined), the inhibition – broadly, how much of the control response was suppressed – in assay [4] was 100%; in assay [5], 27%.

The compound `CCCCNC(=O)n1ccnc1C` showed a Ki on Pancreatic elastase of 2410 µM. In assay [2], this compound had a k3 of 0.3 min⁻¹.

Regarding `CCC[C@H](NC(=O)n1ccnc1)C(=O)OC`, the figures for the inhibitory constant (Ki) on Neutrophil elastase and at Pancreatic elastase were 320 µM and 840 µM, respectively. Besides, the k3 in assay [2] was determined as 0.322 min⁻¹; in assay [6], 9.6 min⁻¹.

For `COC(=O)[C@H](CC(C)C)NC(=O)n1ccnc1`, at Pancreatic elastase, the inhibition constant Ki came out at 1170 µM. Besides, the k3 in assay [2] amounted to 0.04 min⁻¹. Besides, the k3/k1 in assay [3] was 0.5 M⁻¹ s⁻¹.

In the case of `COC(=O)[C@@H](NC(=O)n1ccnc1)C(C)C`, the inhibitory constant (Ki) was 1800 µM on Neutrophil elastase and 1110 µM at Pancreatic elastase. In addition, the k3 stood at 0.00305 s⁻¹ in assay [1] and 20.8 min⁻¹ in assay [6].

With `COC(=O)[C@H](CCSC)NC(=O)n1ccnc1`, the inhibition in assay [4] is 100%; in assay [5], 0%.

`CCCCCCCc1nccn1C(=O)NCCCC` displayed an inhibitory constant (Ki) at Pancreatic elastase of 2410 µM. In assay [2], the k3 is 0.12 min⁻¹.

On Pancreatic elastase, `CCCCNC(=O)n1ccnc1CC` registered a Ki of 470 µM. In assay [2], this compound yielded a k3 of 0.12 min⁻¹.

Consider `CCCCC(NC(=O)n1ccnc1)C(=O)OC` (centres undefined), for which the inhibition constant Ki on Neutrophil elastase is 1000 µM; on Pancreatic elastase, 1940 µM. The k3 in assay [2] turned out to be 0.255 min⁻¹; in assay [6], 10 min⁻¹.

Consider `CCCC(N=C=O)C(=O)OC` (centres undefined), for which the values for the inhibition in assay [4] and in assay [5] were 100% and 98%, respectively.
